Screening data deposited in PubChem BioAssay by Johns Hopkins Ion Channel Center.
Only some compounds are listed: those with a hit (about 3.7% of all), similar ones and a draw of the others.
KCNQ1 inh – human KCNQ1 channel inhibition; CHO-K1 KCNQ1, FluxOR thallium flux fluorescence; active compounds read high; B-score at 10 µM; hit rate 1.3% among 310,000;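 active = compounds whose thallium flux B-score, printed positive for inhibition, exceeds three library SD while starting fluorescence stays within three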;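 also: channel opened by potassium depolarization with thallium stimulus after 20 min compound exposure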
Kir21 block – blocks the mouse Kir2.1 inward-rectifier potassium channel; P35561; HEK293-Kir2.1, FluxOR thallium flux fluorescence; active compounds read low; B-score at 10 µM; hit rate 0.85% among 310,000;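 active = fluorescence ratio B-score at or below minus 3 SD of library scores, with starting-brightness B-score within 2 SD, cut at about -4.2 in these data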;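 also: channel flux triggered by added potassium and thallium sulfate stimulus; B-score of peak minus minimum fluorescence over baseline after thallium stimulus; more negative B-score means stronger Kir2.1 block with less thallium influx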
KCNQ1 act – potentiators or activators of human KCNQ1 potassium channel | B-score at 10 µM | CHO-K1 KCNQ1, thallium flux FluxOR fluorescence; active compounds read high | hit rate 0.35% among 310,000;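 active = fluorescence ratio B-score, a plate-corrected score, at least three library SD, with initial intensity B-score within 5 SD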
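assay system = CHO-K1 cells stably expressing KCNQ1 | medium = assay buffer, equal DMSO in all wells | timing = 37 °C overnight plating, 90-min dark dye load, 20-min compound pretreatment | measured by = kinetic FluxOR thallium fluorescence, 10-s 1-Hz baseline, 110-s post-stimulus read | measure = fluorescence change relative to baseline, converted to B score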
hERG rescue – shields human hERG channel from block by proarrhythmic agents | activation (rescue from dofetilide block), less the hit threshold, % at 10 µM | Q12809 | CHO-hERG, FluxOR thallium flux, dofetilide IC70 present | hit rate 0.51% among 310,000 | AID 1511;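 active = activation above the mean of controls blocked by dofetilide plus 5 SD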;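 also: thallium influx through hERG after potassium depolarization seen as dye fluorescence rise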
KCNK9 inh – blocks the human KCNK9 two-pore domain potassium channel. Q9NPC2. HEK293 KCNK9, FluxOR thallium flux fluorescence; active compounds read low. B-score at 10 µM. hit rate 1.2% among 310,000. AID 488922;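 active = ratio B-score over 3 SD below the library mean, with starting fluorescence within 5 SD of its mean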;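 also: negative B-score means less thallium flux so channel inhibition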
KCNK3 block – human KCNK3 channel inhibition, primary screen; AID 602410; B-score at 10 µM; CHO-KCNK3 thallium flux, FluxOR fluorescence; active compounds read low; O14649; hit rate 0.84% among 340,000;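 active = B-score under library mean minus 4 SD, starting fluorescence ratio at most library mean plus 5 SD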;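 also: more negative B-score means stronger inhibition of thallium flux through KCNK3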
Active calls of the source: *; i = inactive; . = not tested or not shown.

SMILES	KCNQ1 inh	Kir21 block	KCNQ1 act	hERG rescue	KCNK9 inh	KCNK3 block
COC(=O)c1cc(NC(=O)c2cccs2)ccc1N1CCOCC1	i	0.77	i	-22	i	i
COc1ccccc1C(=O)n1nc(-c2ccccc2)nc1NCc1ccco1	i	-1.8	i	-14	-7.7*	i
COc1ccc(N(CC(=O)NCc2ccccc2)S(=O)(=O)c2c(C)n[nH]c2C)cc1	i	0.03	i	-10	i	i
O=C1C2=C(CCCC2)C(=O)N1c1cccc(OCCBr)c1	i	0	i	-8	i	i
COc1ccc(N2N=NN(C(C)C)C2=C(Cl)c2nnnn2-c2ccc(OC)cc2)cc1	.	.	.	.	.	i
CC(=O)n1cc(C(C[N+](=O)[O-])SCCN)c2ccccc21 (centres undefined)	i	-13*	i	-13	i	i
O=C(COC(=O)c1ncc(Cl)c(Cl)c1Cl)Nc1ccccc1OC(F)F	i	1.1	i	-14	i	i
COc1ccc(N=c2oc3cc(O)ccc3cc2C(=O)Nc2ccccn2)cc1OC	9*	0.71	i	-18	-6.8*	i
O=C1c2ccccc2NC(c2ccc(Br)s2)N1O (centres undefined)	i	-0.11	22*	21*	i	i
CC(C)n1nnnc1SCC(=O)N(C)C1CCS(=O)(=O)C1 (centres undefined)	.	.	.	.	.	i
CC(=O)c1ccc(-c2nnc(CCC(=O)N(C)Cc3c(C)nc4ccccn34)o2)s1	i	-0.02	i	8.1*	i	i
CCCSc1nc(N)cc(=O)[nH]1	i	1.4	i	4.7*	i	i
Cc1cc(Oc2nc3c(C)cccn3c(=O)c2/C=C(\C#N)S(=O)(=O)c2ccc(Cl)cc2)ccc1Cl	i	0.29	i	-8	i	i
Cc1cc(NC(=O)Nc2cccc(C(F)(F)F)c2)n(C)n1	6*	2	i	-8	i	i
COc1ccc(/C=N/Nc2cc(C)nc(-n3nc(C)cc3C)n2)cc1	i	-2.6	i	-17	-6.7*	i
CCn1cc(C(=O)OCC(=O)c2cc(C)n(-c3ccc(OC(F)F)cc3)c2C)c(=O)c2ccc(C)nc21	i	-0.23	i	-2	i	i
COc1ccccc1-c1ccc(SCc2ccc(F)cc2)nn1	i	-0.38	i	-12	i	i
CSc1cccc(CN2CCC(Oc3cccc(C(=O)N4CCCC4)c3)CC2)c1	i	-4.8*	i	-12	i	i
O=C(COC(=O)c1ccccc1)c1ccc(Br)cc1	i	-0.57	i	-4	-6.8*	i
COC(=O)c1cc(NC(=O)c2cc(-c3ccc(Cl)cc3)oc2C(F)(F)F)ccc1N1CCOCC1	7*	0.98	i	-13	i	i
CC(=O)c1c(O)cc(C)n(-c2ccc(F)cc2)c1=O	i	0.1	8*	-6	i	i
CCOC(=O)c1ccc(NC(=O)c2ccccc2C)cc1	i	0.93	i	-13	i	i
O=c1c(Cl)c(Cl)cnn1Cc1nnc(-c2ccccc2Br)o1	i	0.12	27*	-14	i	i
COc1ccc(C(=O)Nn2c(C)nc3ccccc3c2=O)cc1	i	1.1	i	-7	i	i
C=CCNCCCOc1ccc(C(C)(C)c2ccccc2)cc1	i	-8.6*	i	-11	i	i
SMILES	KCNQ1 inh	Kir21 block	KCNQ1 act	hERG rescue	KCNK9 inh	KCNK3 block
COc1cccc(C(NC(C)=O)c2ccc3cccnc3c2O)c1 (centres undefined)	i	3	i	1	i	i
Cc1cccc(C)c1OCc1cc(C(=O)N2CCCCCCC2)no1	i	-0.34	i	-10	i	i
NC(=O)c1ccc(Cc2ncc(C(F)(F)F)cc2Cl)s1	i	-0.75	i	1	i	i
CC(=O)N1CCN(c2ccccc2NC(=O)COc2ccccc2C)CC1	i	-0.82	i	-5	i	i
COc1cccc(Oc2ccc(N/C=C/C(=O)C(C)(C)C)cc2)c1	i	-0.51	i	-9	i	i
CSc1ccc(/C=N/NC(=O)c2cccs2)cc1	i	0.17	46*	25*	i	i
